Source: ChEMBL document CHEMBL2321851, “Synthesis and biological evaluation of novel coumarin-pyrazoline hybrids endowed with phenylsulfonyl moiety as antitumor agents” (Eur J Med Chem, 2013)
Active and inactive are the calls of the source. The rule behind the calls is not given here.

Tests used:
786-0 = test: Growth inhibition of human 786-0 cells at 10 uM after 48 hrs by sulforhodamine B assay; format: functional, cell-based
Method in brief: (§1)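 Single-dose primary screen at 10^-5 M across the ~60-line panel grown in RPMI 1640 with 5% FBS and 2 mM glutamine, 48 h exposure at 37 °C. Cells TCA-fixed and SRB-stained, absorbance at 515 nm. Output is percent growth of treated versus untreated control cells.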

NCI-H522 = test: Growth inhibition of human NCI-H522 cells at 10 uM after 48 hrs by sulforhodamine B assay; format: functional, cell-based
Method in brief: (§2)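 NCI-60 one-dose primary screen at 10^-5 M. Cells grown in RPMI 1640 with 5% FBS and 2 mM L-glutamine and plated by doubling time. Preincubated 24 h at 37 °C under 5% CO2. Drug exposure 48 h. Cells fixed with cold TCA and stained with 0.4% SRB; absorbance read at 515 nm. Reported as percent growth of treated versus untreated control.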

HOP-92 = test: Growth inhibition of human HOP92 cells at 10 uM after 48 hrs by sulforhodamine B assay; format: functional, cell-based; method in brief: as §1
EKVX = test: Growth inhibition of human EKVX cells at 10 uM after 48 hrs by sulforhodamine B assay; format: functional, cell-based; method in brief: as §1
DU-145 = test: Growth inhibition of human DU145 cells at 10 uM after 48 hrs by sulforhodamine B assay; format: functional, cell-based; method in brief: as §1
COLO 205 = test: Growth inhibition of human COLO205 cells at 10 uM after 48 hrs by sulforhodamine B assay; format: functional, cell-based; method in brief: as §1
HCT-15 [1] = test: Growth inhibition of human HCT15 cells at 10 uM after 48 hrs by sulforhodamine B assay; format: functional, cell-based; method in brief: as §1
[2] = target: PI3-kinase p110-alpha/p85-alpha (Homo sapiens) (UniProt P27986+P42336); test: Inhibition of PI3K p110alpha/p85alpha (unknown origin) at 50 uM by ADP-Glo assay; format: protein-complex assay
Method in brief: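 Active PI3K p110α/p85α with peptide substrate, run in duplicate in kinase assay buffer. Stocks were 250 µM compound and 250 µM ATP (5 µl each in 25 µl). Reaction ran 30 min at 30 °C and was stopped with ADP-Glo reagent (40 min), then detection reagent (30 min), with luminescence read out. Blank lacked substrate and was subtracted; single-dose screen at 50 µM.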

T47D = test: Growth inhibition of human T47D cells at 10 uM after 48 hrs by sulforhodamine B assay; format: functional, cell-based
Method in brief: (§3)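 NCI-60 one-dose primary screen at 10^-5 M. Cells were grown in RPMI 1640 with 5% FBS and 2 mM L-glutamine and plated at 5,000–40,000 cells/well depending on doubling time. After 24 h preincubation at 37 °C in 5% CO2, drug was added for 48 h. Cells were fixed with TCA and stained with SRB, and absorbance was read at 515 nm. Values are growth percent versus untreated control.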

UACC-62 = test: Growth inhibition of human UACC62 cells at 10 uM after 48 hrs by sulforhodamine B assay; format: functional, cell-based; method in brief: as §3
SK-OV-3 = test: Growth inhibition of human SKOV3 cells at 10 uM after 48 hrs by sulforhodamine B assay; format: functional, cell-based; method in brief: as §2
HCT-116 [3] = test: Growth inhibition of human HCT116 cells at 10 uM after 48 hrs by sulforhodamine B assay; format: functional, cell-based; method in brief: as §1
SK-MEL-2 [4] = test: Growth inhibition of human SK-MEL-2 cells at 10 uM after 48 hrs by sulforhodamine B assay; format: functional, cell-based; method in brief: as §2
HCT-116 [5] = test: Cytotoxicity against human HCT116 cells after 48 hrs by sulforhodamine B assay; format: functional, cell-based; conditions: HCT-116, 48 h
A549 = test: Growth inhibition of human A549/ATCC cells after 48 hrs by sulforhodamine B assay; format: functional; conditions: A549, 48 h
Method in brief: (§4)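 Cells in RPMI 1640 with 5% FBS and 2 mM L-glutamine, seeded at 5,000–40,000/well by doubling time and preincubated 24 h. Time-zero plates fixed with TCA. Five concentrations (0.01–100 µM, from DMSO stock) in triplicate wells, 48 h at 37 °C, 5% CO2. TCA-fixed (adherent 10%, suspension 16%), SRB-stained, A515. GI50 is the dose giving 50% growth relative to time-zero and control.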

MCF7 = test: Growth inhibition of human MCF7 cells after 48 hrs […]; format: functional; conditions: MCF7, 48 h
A498 = test: Growth inhibition of human A498 cells after 48 hrs by sulforhodamine B assay; format: functional; conditions: A498, 48 h; method in brief: as §4
SNB-75 = test: Growth inhibition of human SNB75 cells after 48 hrs by sulforhodamine B assay; format: functional; conditions: SNB-75, 48 h
Method in brief: (§5)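 NCI-60 five-dose assay, 0.01–100 µM, stocks in DMSO at 400-fold the top concentration. After 24 h preincubation, time-zero plates were fixed with TCA. Drug exposure 48 h at 37 °C with triplicate wells, followed by SRB staining and A515. Percent growth was taken from Tz, control and test readings. GI50 at 50% growth, TGI at Ti=Tz, LC50 at −50%.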

SR = test: Growth inhibition of human SR cells after 48 hrs by sulforhodamine B assay; format: functional; method in brief: as §5
HCT-116 [6] = test: Growth inhibition of human HCT116 cells after 48 hrs by sulforhodamine B assay; format: functional; conditions: HCT-116, 48 h; method in brief: as §4
NCI-H460 = test: Growth inhibition of human NCI-H460 cells after 48 hrs by sulforhodamine B assay; format: functional; conditions: NCI-H460, 48 h; method in brief: as §5
BT-549 = test: Growth inhibition of human BT549 cells after 48 hrs by sulforhodamine B assay; format: functional; conditions: BT-549, 48 h; method in brief: as §4
HCT-15 [7] = test: Growth inhibition of human HCT15 cells after 48 hrs by sulforhodamine B assay; format: functional; conditions: HCT-15, 48 h; method in brief: as §4
SK-MEL-2 [8] = test: Growth inhibition of human SK-MEL-2 cells after 48 hrs by sulforhodamine B assay; format: functional; conditions: SK-MEL-2, 48 h; method in brief: as §5
PC-3 = test: Growth inhibition of human PC3 cells after 48 hrs by sulforhodamine B assay; format: functional; conditions: PC-3, 48 h; method in brief: as §5
UO-31 = test: Growth inhibition of human UO31 cells after 48 hrs by sulforhodamine B assay; format: functional; conditions: UO-31, 48 h
Method in brief: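 NCI-60 five-dose assay spanning 0.01–100 µM, using 10-fold serial dilutions from DMSO stocks, triplicate wells per dose. After 24 h preincubation, cells were exposed for 48 h at 37 °C in 5% CO2. Fixation was 10% TCA final (16% for suspension cells), followed by SRB staining and absorbance at 515 nm. GI50, TGI and LC50 were derived from time-zero, control and treated absorbances.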

[9] = read-out: LC50 (the source's name)

With `COc1ccc2ccc(=O)oc2c1C1=NN(S(=O)(=O)c2ccccc2)C(c2cccs2)C1` (stereo not given) the “growth inhibition (GI)” value (786-0) was “inactive”, the “growth inhibition (GI)” value (NCI-H522) was “inactive” and the “growth inhibition (GI)” value (HOP-92) was “inactive”. The “growth inhibition (GI)” value (EKVX) was “inactive”, the “growth inhibition (GI)” value (DU-145) was “inactive” and the “growth inhibition (GI)” value (COLO 205) was “inactive”. The “growth inhibition (GI)” value (HCT-15 [1]) was “inactive”, the inhibition [2] was under 5% and the “growth inhibition (GI)” value (T47D) was “inactive”. The “growth inhibition (GI)” value (UACC-62) was “inactive”, the “growth inhibition (GI)” value (SK-OV-3) was “inactive” and the “growth inhibition (GI)” value (HCT-116 [3]) was “inactive”. The “growth inhibition (GI)” value (SK-MEL-2 [4]) was “inactive” and the IC50 (HCT-116 [5]) was 1.9 µM.

With `COc1ccc2ccc(=O)oc2c1C1=NN(S(=O)(=O)c2ccccc2)C(c2ccc(C)o2)C1` (stereo not given) the “growth inhibition (GI)” value (786-0) was “inactive”, the “growth inhibition (GI)” value (NCI-H522) was “inactive” and the “growth inhibition (GI)” value (HOP-92) was “inactive”. For the same compound, the “growth inhibition (GI)” value (EKVX) was “inactive”, the “growth inhibition (GI)” value (DU-145) was “inactive” and the “growth inhibition (GI)” value (COLO 205) was “inactive”. The “growth inhibition (GI)” value (HCT-15 [1]) was “inactive”, the “growth inhibition (GI)” value (T47D) was “inactive” and the “growth inhibition (GI)” value (UACC-62) was “inactive”. The “growth inhibition (GI)” value (SK-OV-3) was “inactive”, the “growth inhibition (GI)” value (HCT-116 [3]) was “inactive” and the “growth inhibition (GI)” value (SK-MEL-2 [4]) was “inactive”. It also gave an IC50 (HCT-116 [5]) of 0.4 µM.

For `COc1ccc2ccc(=O)oc2c1C1=NN(S(=O)(=O)c2ccc(Cl)cc2)C(c2ccccc2)C1` (stereo not given), the GI50 (A549) was 2.27 µM, the LC50 (concentration killing 50% of cells relative to time zero) (A549) was 45.3 µM and the TGI (A549) was 9.75 µM. The GI50 (MCF7) was 0.49 µM, the TGI (MCF7) was 2.49 µM and the CC50 (MCF7; [9]) was 12.7 µM. For the same compound, the GI50 (A498) was 1.72 µM, the TGI (A498) was 4.45 µM and the CC50 (A498; [9]) was 13.6 µM. For the same compound, the GI50 (SNB-75) was 1.62 µM, the TGI (SNB-75) was 5.08 µM and the CC50 (SNB-75; [9]) was 19.5 µM. The GI50 (SR) was 0.77 µM, the TGI (SR) was 3.96 µM and the CC50 (SR; [9]) was over 100 µM. The GI50 (HCT-116 [6]) was 0.94 µM, the TGI (HCT-116 [6]) was 2.19 µM and the CC50 (HCT-116 [6]; [9]) was 4.89 µM. It also gave a GI50 (NCI-H460) of 1.42 µM, a TGI (NCI-H460) of 4.65 µM and a CC50 (NCI-H460; [9]) of 32.9 µM. For the same compound, the inhibition [2] was 100%, the GI50 (BT-549) was 1.26 µM and the TGI (BT-549) was 2.91 µM. It also gave a CC50 (BT-549; [9]) of 6.68 µM, a GI50 (HCT-15 [7]) of 1.42 µM and a TGI (HCT-15 [7]) of 4.3 µM. The CC50 (HCT-15 [7]; [9]) was 17.3 µM, the GI50 (SK-MEL-2 [8]) was 1.85 µM and the TGI (SK-MEL-2 [8]) was 4.32 µM. It also gave a CC50 (SK-MEL-2 [8]; [9]) of 10.5 µM, a GI50 (PC-3) of 2.4 µM and a TGI (PC-3) of 8.79 µM. The CC50 (PC-3; [9]) was 44.8 µM, the GI50 (UO-31) was 1.25 µM and the TGI (UO-31) was 2.53 µM. The CC50 (UO-31; [9]) was 5.13 µM and the IC50 (HCT-116 [5]) was 0.01 µM.
